Test results taken from paper PMC5320539 (ACS Chemical Biology, 2016).
Entries after “also recorded” stand apart in the source; their conditions may differ. Like-named read-outs stand apart in the source and are kept apart here. Positions of bridges follow the written chain, without caps; N, C: chain ends. Non-standard residues stand in square brackets, D forms with d. Residues, ends and D or L forms follow the SMILES beside them. No end group written: not given here. *: point of attachment. S5 = C=CCCC[C@](C)(N)C(=O)O; code λ = not defined here; Dap = NC[C@H](N)C(=O)O; ClAc = O=C(CCl)*

B1: hBfl-1ΔTm(1–149) (domain or fragment)
chain: MTDCEFGYIYRLAQDYLQCVLQIPQPGSGPSKTSRVLQNVAFSVQKEVEKNLKSCLDNVNVVSVDTARTLFNQVMEKEFEDGIINWGRIVTIFAFEGILIKKLLRQQIAPDVDTYKEISYFVAEFIMNNTGEWIRQNGGWENGFVKKFE

What was measured:
[1] = biological target: T1, hBfl-1 (Homo sapiens, UniProt Q16548); assay: DELFIA displacement of biotinylated BID BH3 peptide from hBfl-1; assay type: binding; details: hBfl-1 versus hMcl-1
T1 sequence (Q16548 with tags, fused parts or gaps): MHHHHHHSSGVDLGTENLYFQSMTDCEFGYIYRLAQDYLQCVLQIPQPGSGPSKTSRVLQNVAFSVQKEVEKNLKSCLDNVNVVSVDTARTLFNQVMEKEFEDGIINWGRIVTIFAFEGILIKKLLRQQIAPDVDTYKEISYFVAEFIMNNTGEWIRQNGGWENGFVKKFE

[2] = biological target: T1, hBfl-1; assay: Covalent adduct formation by SDS gel electrophoresis; assay type: binding; details: hBfl-1 10 μM, equimolar peptide, 15 min to 2 h
Method in brief: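 Synthetic peptide and human Bcl-2 family protein were incubated together at equimolar 10 μM. hBfl-1 (10 μM) was sampled with or without peptide at 15 min, 30 min, 1 h and 2 h. Samples were resolved by SDS-PAGE and stained with Coomassie.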

[3] = system: primary CLL cells; assay type: cell-based, human; details: primary CLL cells alone or cocultured with stroma-NK-tert cells, 48 h
Method in brief: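 Primary CLL cells were taken as PBMC from heparinized patient blood by Ficoll density gradient, using samples >95% CD5+/CD19+. They were cultured in RPMI with 10% heat-inactivated FBS at 3 × 10^5 cells/well, 37 °C, 5% CO2, alone or on bone-marrow NK-tert stroma ([…]), with test compound for 48 h. Cells were gated CD19/CD5 (4 °C, 30 min), stained with DiOC6 (30 min, 37 °C), and analysed by flow cytometry as % SIA.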

[4] = biological target: Bcl-xL ΔTM (Bcl-xL deletion mutant lacking the transmembrane domain) (human); assay: DELFIA displacement assay
[5] = biological target: Recombinant hBcl-2 protein (human); assay: DELFIA displacement assay
[6] = biological target: T1, hBfl-1; assay: Isothermal titration calorimetry against hBfl-1; assay type: binding; details: VP-ITC, reverse fashion (protein titrated into compound), 25 °C, PBS + 10% DMSO
[7] = biological target: B1; assay: DELFIA displacement assay
[8] = biological target: hMcl-1 (172–323) (human, UniProt Q07820 172-323); assay: DELFIA displacement assay
[9] = biological target: Bcl-xL ΔTM (Bcl-xL deletion mutant lacking the transmembrane domain) (human); assay: DELFIA displacement assay; remark: listed apart in the source
[10] = biological target: Recombinant hBcl-2 protein (human); assay: DELFIA displacement assay; remark: listed apart in the source
[11] = biological target: T2, hBfl-1ΔTm(1–149) (human); assay: DELFIA displacement assay
T2 chain: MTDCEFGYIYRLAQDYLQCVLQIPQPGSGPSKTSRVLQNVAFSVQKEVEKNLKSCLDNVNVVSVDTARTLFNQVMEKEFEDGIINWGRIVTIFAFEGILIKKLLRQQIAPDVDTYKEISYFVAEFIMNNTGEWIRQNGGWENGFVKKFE

[12] = biological target: T3, hMcl-1 (172–323) (human), Q07820; assay: DELFIA displacement assay
T3 chain: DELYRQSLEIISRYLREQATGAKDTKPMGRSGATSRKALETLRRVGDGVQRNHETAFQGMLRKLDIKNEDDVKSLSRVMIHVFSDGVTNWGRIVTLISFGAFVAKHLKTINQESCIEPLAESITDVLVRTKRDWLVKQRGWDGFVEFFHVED

[13] = biological target: T4, biotin-BID (Biotin-lc-EDIIRNIARHLAQVGDSMDR-NH2) (N-terminal biotin-lc (aminohexanoic acid); C-terminal amide); assay: DELFIA displacement assay
T4 peptide: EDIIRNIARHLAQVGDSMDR

[14] = biological target: B1; assay: ITC
[15] = biological target: 130E7 (covalent hBIM derived BH3 peptide, Ac-λ…-NH2) (human); assay: ITC

Molecule: Ac-CATQLRRFGDKLNFRQKLLN-NH2 [hNOXA]
- increased affinity for hBfl-1 over hMcl-1 [1]: over 2 orders of magnitude
- covalent complex with hBfl-1 (SDS-PAGE, Coomassie) [2]: formed a covalent complex

Molecule: Nc1nc(F)nc2c1ncn2[C@@H]1O[C@H](CO)[C@@H](O)[C@@H]1O [fludarabine]
- single agent activity (% SIA), in words [3]: limited activity

Molecule: NOXA A (Ac-…-NH2) (peptide)
- IC50 [4]: > 1000 nM
- IC50 [5]: > 1000 nM

Molecule: COc1cc([C@@H]2c3cc4c(cc3[C@@H](O[C@@H]3O[C@@H]5CO[C@@H](C)O[C@H]5[C@H](O)[C@H]3O)[C@H]3COC(=O)[C@H]23)OCO4)cc(OC)c1O [etoposide]
- single agent activity (% SIA), in words [3]: limited activity

Molecule: CC[C@H](C)[C@H](NC(=O)[C@H](CNC(=O)CCl)NC(C)=O)C(=O)N[C@@H](C)C(=O)N[C@@H](CCC(N)=O)C(=O)N[C@@H](CCC(=O)O)C(=O)N[C@@H](CC(C)C)C(=O)N[C@@H](CCCNC(=N)N)C(=O)N[C@@]1(C)CCC/C=C\CCC[C@@](C)(C(=O)N[C@@H](Cc2ccccc2)C(=O)N[C@@H](CC(N)=O)C(=O)N[C@@H](C)C(=O)N[C@@H](Cc2ccc(O)cc2)C(=O)N[C@@H](Cc2ccc(O)cc2)C(=O)N[C@@H](C)C(=O)N[C@@H](CCCNC(=N)N)C(=O)N[C@@H](CCCNC(=N)N)C(N)=O)NC(=O)[C@H](CC(=O)O)NC(=O)CNC(=O)[C@H]([C@@H](C)CC)NC1=O [130D11] (Ac-[Dap](ClAc)IAQELR[S5]IGD[S5]FNAYYARR-NH2; staple (Z) 8-12)
- ITC KD hBfl-1 [6]: not detected; also recorded: no significant binding

Molecule: NOXA B (Ac-…-NH2) (peptide)
- IC50 [4]: > 1000 nM
- IC50 [5]: > 1000 nM

Molecule: Ac-CATQLRRFGDKLNFRQKLLN-NH2 [hNOXA (Ac-CATQLRRFGDKLNFRQKLLN-NH2)]
- IC50 [7]: 7.5 nM
- IC50 [8]: 228 nM

Molecule: Ac-[code λ]ATQLRRFGDKLNFRQKLLN-NH2 (reading uncertain) [λ_hNOXA (Ac-λ…-NH2)]
- IC50 [9]: > 1000 nM
- IC50 [10]: > 1000 nM
- IC50 [11]: 287 nM
- IC50 [12]: 233 nM

Molecule: Ac-AELPPEFAAQLRKIGDKVYC-NH2 [NOXA A (Ac-AELPPEFAAQLRKIGDKVYC-NH2)]
- IC50 [7]: > 1000 nM

Molecule: Ac-CATQLRRFGDKLN-NH2 [hNOXAs (Ac-…-NH2)]
- IC50 [4]: > 1000 nM
- IC50 [5]: > 1000 nM

Molecule: B1
- binding result [13]: binds

Molecule: Ac-[code h]ATQLRRFGDKLNFRQKLLN-NH2 [homo_hNOXA (Ac-h…-NH2)]
- IC50 [9]: > 1000 nM
- IC50 [10]: > 1000 nM
- IC50 [11]: 83 nM
- IC50 [12]: 266 nM

Molecule: Ac-CATQLRRFGDKLNFRQKLLNLISKLFC-NH2 (also: cyclic (cyc_), mode of cyclisation not given here) [cyc_hNOXA (Ac-CATQLRRFGDKLNFRQKLLNLISKLFC-NH2)]
- IC50 [7]: 86 nM
- IC50 [8]: 344 nM

Molecule: [Dap](ClAc)IAQELRRIGDEFNAYYARR [130E7]
- Kd [14]: 2.6 nM

B2: hMcl-1 (172-323), Q07820 172-323 (domain or fragment)
chain: DELYRQSLEIISRYLREQATGAKDTKPMGRSGATSRKALETLRRVGDGVQRNHETAFQGMLRKLDIKNEDDVKSLSRVMIHVFSDGVTNWGRIVTLISFGAFVAKHLKTINQESCIEPLAESITDVLVRTKRDWLVKQRGWDGFVEFFHVED
- Kd [15]: 2 nM

Molecule: PRRPRRPRRPRRPRR[Dap](ClAc)IAQELRRIGDEFNAYYARR [130G4]
- Kd [14]: 23 nM

Molecule: Ac-CATQLRRFGDKLN-NH2 [hNOXAs (Ac-CATQLRRFGDKLN-NH2)]
- IC50 [7]: 15 nM
- IC50 [8]: > 1000 nM

Molecule: Ac-AATQLRRFGDKLN-NH2 [C1A_hNOXAs (Ac-AATQLRRFGDKLN-NH2)]
- IC50 [7]: > 1000 nM
- IC50 [8]: > 1000 nM

Molecule: Ac-PADLKDECAQLRRIGDKVNL-NH2 [NOXA B (Ac-PADLKDECAQLRRIGDKVNL-NH2)]
- IC50 [7]: 431 nM

Molecule: Ac-CATQLRRFGDKLNFRQKLLN-NH2 [hNOXA (Ac-…-NH2)]
- IC50 [4]: > 1000 nM
- IC50 [5]: > 1000 nM
